For 13 molecules, pD2 and LD50 results are on record in ChEMBL document CHEMBL1122232, “Quantitative structure-inotropy relationship applied to substituted grayanotoxins” (J Med Chem, 1983).

One series is filed under the species Cavia porcellus. Description: Positive inotropic effect was determined by measuring force of contraction of papillary muscle in guinea pig at a driving rate of 1.0 Hz. In kind it is functional, Muscle tissue. A digest of the protocol: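 Isolated guinea pig papillary muscle paced at 1.0 Hz in Krebs-Henseleit solution (Ca2+ 3.2 mM, 30 °C). Compounds added cumulatively to the bath every 20 min. Contraction force recorded on oscillographic paper. pD2 = molar concentration giving 50% of maximum positive inotropic effect, read from concentration-response curves in five to six muscles; mean reported.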

Series [1] in a line: Lethal dose in guinea pig. Conditions: in vivo. In kind it is toxicity, organism-based, Cavia porcellus. An outline of the steps: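 Male Hartley guinea pigs of about 350 g. LD50 determined by the up-and-down method.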

Each structure is given as a SMILES string.

As usually defined, the LD50 is the dose expected to kill half of the subjects tested. For the molecule `CCCCCC(=O)O[C@@H]1C2CCC3[C@@](C)(O)C4CC(O)C(C)(C)C4(O)C(O)C[C@]31C[C@@]2(C)O` (stereo not given in full), the pD2 in the series listed under Cavia porcellus is on record as 5.75. This molecule also registered an LD50 in series [1] of 0.34 mg/kg.
For `CCCCC(=O)O[C@@H]1C2CCC3[C@@](C)(O)C4CC(O)C(C)(C)C4(O)C(O)C[C@]31C[C@@]2(C)O` (stereo not given in full), in that order: 6.41 and 0.17 mg/kg.
Taken in the same sequence, the figures for `CC(=O)O[C@@H]1C2CCC3[C@@](C)(O)C4CC(O)C(C)(C)C4(O)C(O)C[C@]31C[C@@]2(C)O` (stereo not given in full) were 6.31 and 1.3 mg/kg.
Taken in the same sequence, the figures for `CCC(=O)O[C@@H]1C2CCC3[C@@](C)(O)C4CC(O)C(C)(C)C4(O)C(O)C[C@]31C[C@@]2(C)O` (stereo not given in full) were 6.67 and 0.044 mg/kg.
Regarding `CC(C)(C)C(=O)O[C@@H]1C2CCC3[C@@](C)(O)C4CC(O)C(C)(C)C4(O)C(O)C[C@]31C[C@@]2(C)O` (stereo not given in full), the pD2 in the series filed under Cavia porcellus is recorded as 5.78. The LD50 in series [1] came out at 0.36 mg/kg.
Taken in the same sequence, the figures for `CC1(C)C(O)CC2C1(O)C(O)C[C@]13C[C@@](C)(O)C(CCC1[C@@]2(C)O)[C@H]3OC(=O)CCCl` (stereo not given in full) were 6.96 and 0.17 mg/kg.
Taken in the same sequence, the figures for `CC1(C)[C@@H](O)C[C@@H]2[C@]1(O)[C@H](O)C[C@]13C[C@@](C)(O)[C@H](CCC1[C@@]2(C)O)[C@H]3O[C@H]1O[C@@H](CO)[C@H](O)[C@@H](O)[C@@H]1O` (stereo not given in full) were under 4 and under 6 mg/kg.
Taken in the same sequence, the figures for `CC1(C)C(O)CC2C1(O)C(O)C[C@]13C[C@@](C)(O)C(CCC1[C@@]2(C)O)[C@H]3OC(=O)C1CCCCC1` (stereo not given in full) were 6.17 and 0.31 mg/kg.
`CC1(C)C(O)CC2C1(O)C(O)C[C@]13C[C@@](C)(O)C(CCC1[C@@]2(C)O)[C@H]3O` (stereo not given in full): in the series filed under Cavia porcellus, the pD2 worked out at 6.15. In series [1], this molecule gave a 50% lethal dose (LD50) of 0.45 mg/kg.
Molecule `CCCCCCC(=O)O[C@@H]1C2CCC3[C@@](C)(O)C4CC(O)C(C)(C)C4(O)C(O)C[C@]31C[C@@]2(C)O` (stereo not given in full) showed a pD2 in the series filed under Cavia porcellus of 5.32.
The molecule `CCCC(=O)O[C@@H]1C2CCC3[C@@](C)(O)C4CC(O)C(C)(C)C4(O)C(O)C[C@]31C[C@@]2(C)O` (stereo not given in full) had a pD2 in the series listed under Cavia porcellus of 6.81. This molecule returned an LD50 in series [1] of 0.12 mg/kg.
`CC1(C)C(O)CC2C1(O)C(O)C[C@]13C[C@@](C)(O)C(CCC1[C@@]2(C)O)[C@H]3OC(=O)c1ccccc1` (stereo not given in full) had a pD2 in the series filed under Cavia porcellus of 5.79. Moreover, the LD50 in series [1] came out at 1.35 mg/kg.
The molecule `CC(O)C(=O)O[C@@H]1C2CCC3[C@@](C)(O)C4CC(O)C(C)(C)C4(O)C(O)C[C@]31C[C@@]2(C)O` (stereo not given in full) gave a pD2 in the series filed under Cavia porcellus of 6.54. For the same molecule, the LD50 in series [1] turned out to be 0.08 mg/kg.
